Source: ChEMBL document CHEMBL4152190, “Microwave-assisted one-pot synthesis of new phenanthrene fused-tetrahydrodibenzo-acridinones as potential cytotoxic and apoptosis inducing agents” (Eur J Med Chem, 2018)
Calls of active or inactive are those of the source. No cut-off for these calls is given here.

How the values were obtained:
SK-OV-3 [1] = experiment: Induction of apoptosis in human SKOV3 cells assessed as increase in horse shoe shaped nuclei at 0.1 to 0.5 uM after 24 hrs by […] staining-based fluorescence microscopic analysis; format: functional, cell-based
Method in brief: (§1)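 SKOV-3 cells on coverslips (5×10^5/well), adhered 24 h, then exposed 24 h. Fixed in 4% formaldehyde 10 min at 4 °C, stained with […] (5 µg/mL) 30 min at room temperature, and nuclear morphology scored by fluorescence microscopy (ex 350/em 460 nm, 20×).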

SK-OV-3 [2] = experiment: Induction of apoptosis in human SKOV3 cells assessed as increase in caspase3 activity at 0.5 uM using Ac-DEVDpNA as substrate pretreated for 24 hrs followed by substrate addition and measured for 2 hrs by colorimetric analysis relative to control; format: functional
Method in brief: (§2)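 SKOV-3 cells (2×10^5/well) exposed 24 h, trypsinised, lysed 20 min, and lysate cleared at 15000 rpm for 10 min at 4 °C. Supernatant incubated with reaction buffer and Ac-DEVD-pNA 2 h at 37 °C, then read at 405 nm. Activity expressed as fold of untreated control (set to 1).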

SK-OV-3 [3] = experiment: Cell cycle arrest in human SKOV3 cells assessed as accumulation of cells at G2/M phase at 0.2 uM after 24 hrs by propidium iodide staining-based flow cytometric analysis (reference value: 14.7%); format: functional
Method in brief: (§3)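 SKOV-3 cells (1×10^6/well) exposed 24 h, trypsinised, washed in PBS, fixed in 70% ethanol 30 min at 4 °C, stained 15 min in the dark at room temperature with PBS containing propidium iodide, Triton X and DNase-free RNase A. DNA content read by flow cytometry (15,000 events per methods; legend cites 10,000 cells). G0/G1, S and G2/M percentages taken from instrument software.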

SK-OV-3 [4] = experiment: Cell cycle arrest in human SKOV3 cells assessed as accumulation of cells at S phase at 0.1 uM after 24 hrs by propidium iodide staining-based flow cytometric analysis (reference value: 5%); format: functional; method in brief: as §3
SK-OV-3 [5] = experiment: Induction of oxidative stress in human SKOV3 cells assessed as ROS generation by measuring fluorescence intensity at 0.5 uM after 24 hrs by carboxy-H2DCFDA dye-based flow cytometric analysis (reference value: 100%); format: functional
Method in brief: (§4)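 SKOV-3 cells (2×10^5/well) exposed 24 h, trypsinised, and loaded with 10 µM carboxy-H2DCFDA in PBS 15 min at room temperature in the dark. After washing, green DCF fluorescence was read by flow cytometry and expressed as % of control (100%).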

SK-OV-3 [6] = experiment: Induction of apoptosis in human SKOV3 cells assessed as increase in caspase3 activity at 0.1 uM using Ac-DEVDpNA as substrate pretreated for 24 hrs followed by substrate addition and measured for 2 hrs by colorimetric analysis relative to control; format: functional; method in brief: as §2
SK-OV-3 [7] = experiment: Induction of oxidative stress in human SKOV3 cells assessed as ROS generation by measuring fluorescence intensity at 0.1 uM after 24 hrs by carboxy-H2DCFDA dye-based flow cytometric analysis (reference value: 100%); format: functional; method in brief: as §4
Homo sapiens [8] = organism: Homo sapiens; experiment: Inhibition of F-actin polymerization in human SKOV3 cells assessed as decrease in F-actin extensions at 0.1 to 0.5 uM after 24 hrs by rhodamine-phalloidin/[…] staining-based confocal fluorescence microscopic analysis; format: cell-based
Method in brief: (§5)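 SKOV-3 cells (1×10^6/well) on coverslips, grown 24 h, then exposed 24 h. Washed, fixed in 4% paraformaldehyde in PBS, stained with rhodamine-phalloidin (F-actin) and […] (nuclei), mounted in anti-fade medium, and imaged by confocal microscopy at 20×.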

SK-OV-3 [9] = experiment: Cell cycle arrest in human SKOV3 cells assessed as accumulation of cells at G2/M phase at 0.5 uM after 24 hrs by propidium iodide staining-based flow cytometric analysis (reference value: 14.7%); format: functional; method in brief: as §3
SK-OV-3 [10] = experiment: Induction of oxidative stress in human SKOV3 cells assessed as ROS generation by measuring fluorescence intensity at 0.2 uM after 24 hrs by carboxy-H2DCFDA dye-based flow cytometric analysis (reference value: 100%); format: functional; method in brief: as §4
HEK-293T = experiment: Cytotoxicity against human HEK293T cells after 48 hrs by MTT assay; format: cell-based
Method in brief: (§6)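 ATCC lines grown in DMEM or RPMI with 10% FBS and antibiotic-antimycotic, 37 °C, 5% CO2. Seeded at 3×10^4 cells/well, 24 h before dosing with vehicle (DMSO) controls. […] Cisplatin as reference.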

SK-OV-3 [11] = experiment: Inhibition of spheroid growth in human SKOV3 cells at 0.5 uM after 72 hrs by phase contrast microscopic analysis; format: functional, cell-based
Method in brief: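 SKOV-3 cells (5000/well) in ultra-low-attachment round-bottom wells, grown 2 days to form spheroids, then exposed for 72 h. Spheroid growth and surface area assessed by phase contrast microscopy.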

SK-OV-3 [12] = experiment: Cell cycle arrest in human SKOV3 cells assessed as decrease in cells at G0/G1 phase at 0.1 to 0.5 uM after 24 hrs by propidium iodide staining-based flow cytometric analysis; format: functional; method in brief: as §3
SK-OV-3 [13] = experiment: Induction of apoptosis in human SKOV3 cells assessed as nuclear fragmentation at 0.1 to 0.5 uM after 24 hrs by […] staining-based fluorescence microscopic analysis; format: functional, cell-based; method in brief: as §1
HeLa = experiment: Cytotoxicity against human HeLa cells after 48 hrs by MTT assay; format: functional, cell-based; method in brief: as §6
SK-OV-3 [14] = experiment: Induction of apoptosis in human SKOV3 cells assessed as increase in caspase3 activity at 0.2 uM using Ac-DEVDpNA as substrate pretreated for 24 hrs followed by substrate addition and measured for 2 hrs by colorimetric analysis relative to control; format: functional; method in brief: as §2
PC-3 = experiment: Cytotoxicity against human PC3 cells after 48 hrs by MTT assay; format: functional, cell-based; conditions: PC-3, 48 h; method in brief: as §6
SK-OV-3 [15] = experiment: Cell cycle arrest in human SKOV3 cells assessed as accumulation of cells at S phase at 0.2 uM after 24 hrs by propidium iodide staining-based flow cytometric analysis (reference value: 5%); format: functional; method in brief: as §3
SK-OV-3 [16] = experiment: Cell cycle arrest in human SKOV3 cells assessed as accumulation of cells at S phase at 0.5 uM after 24 hrs by propidium iodide staining-based flow cytometric analysis (reference value: 5%); format: functional; method in brief: as §3
Homo sapiens [17] = organism: Homo sapiens; experiment: Inhibition of F-actin polymerization in human SKOV3 cells assessed as induction of stress fibers disruption around nucleus at 0.1 to 0.5 uM after 24 hrs by rhodamine-phalloidin/[…] staining-based confocal fluorescence microscopic analysis; format: cell-based; method in brief: as §5
SK-OV-3 [18] = experiment: Induction of apoptosis in human SKOV3 cells assessed as chromatin condensation at 0.1 to 0.5 uM after 24 hrs by […] staining-based fluorescence microscopic analysis; format: functional, cell-based; method in brief: as §1
SK-OV-3 [19] = experiment: Induction of apoptosis in human SKOV3 cells assessed as disruption of mitochondrial membrane potential at 0.1 to 0.5 uM after 24 hrs by JC-1 dye-based fluorescence microscopic analysis; format: functional, cell-based
Method in brief: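 SKOV-3 cells at 5×10^5 cells/mL, adhered overnight, exposed 24 h with DMSO-treated controls. Stained with JC-1 (5 µg/mL in PBS) 30 min at room temperature, washed, and imaged in red (J-aggregate) and green (monomer) channels by fluorescence microscopy at 20×.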

[20] = Selectivity index, ratio of IC50 for cytotoxicity against human HEK293T cells to IC50 for cytotoxicity against human SKOV3 cells after 48 hrs by MTT assay; format: toxicity, cell-based; conditions: HEK293T cells versus SKOV3 cells, read-out: Ratio IC50
SK-OV-3 [21] = experiment: Cytotoxicity against human SKOV3 cells after 48 hrs by MTT assay; format: functional, cell-based; conditions: SK-OV-3, 48 h; method in brief: as §6
SK-OV-3 [22] = experiment: Induction of apoptosis in human SKOV3 cells assessed as increase in pyknotic nuclei at 0.1 to 0.5 uM after 24 hrs by […] staining-based fluorescence microscopic analysis; format: functional, cell-based; method in brief: as §1
SK-OV-3 [23] = experiment: Cell cycle arrest in human SKOV3 cells assessed as accumulation of cells at G2/M phase at 0.1 uM after 24 hrs by propidium iodide staining-based flow cytometric analysis (reference value: 14.7%); format: functional; method in brief: as §3
HT-1080 = experiment: Cytotoxicity against human HT1080 cells after 48 hrs by MTT assay; format: functional, cell-based; conditions: HT-1080, 48 h; method in brief: as §6
SK-OV-3 [24] = experiment: Induction of oxidative stress in human SKOV3 cells assessed as ROS generation by measuring fluorescence intensity at 0.1 to 0.5 uM after 24 hrs by carboxy-H2DCFDA dye-based flow cytometric analysis relative to untreated control; format: functional; method in brief: as §4

COc1cc2c3c(c4cc(OC)c(OC)cc4c2cc1OC)C(c1cccc(C(F)(F)F)c1)C1=C(CCCC1=O)N3 (stereo not drawn)
Activity (SK-OV-3 [1]): Active | fold change (FC) (SK-OV-3 [2]): 3.78 | Activity (SK-OV-3 [3]): 33.5% | Activity (SK-OV-3 [4]): 2.3% | Activity (SK-OV-3 [5]): 204.76% | fold change (FC) (SK-OV-3 [6]): 1.58 | Activity (SK-OV-3 [7]): 128.5% | inhibition (Homo sapiens [8]): Active | Activity (SK-OV-3 [9]): 37.9% | Activity (SK-OV-3 [10]): 150.3% | IC50 (HEK-293T): 18.5 µM | inhibition (SK-OV-3 [11]): Active | Activity (SK-OV-3 [12]): Active | Activity (SK-OV-3 [13]): Active | IC50 (HeLa): 4.38 µM | fold change (FC) (SK-OV-3 [14]): 2.45 | IC50 (PC-3): 11.8 µM | Activity (SK-OV-3 [15]): 19.3% | Activity (SK-OV-3 [16]): 14.1% | inhibition (Homo sapiens [17]): Active | Activity (SK-OV-3 [18]): Active | Activity (SK-OV-3 [19]): Active | selectivity ratio at 48 h [20]: 77 | IC50 (SK-OV-3 [21]): 0.24 µM | Activity (SK-OV-3 [22]): Active | Activity (SK-OV-3 [23]): 22.6% | IC50 (HT-1080): 3.89 µM | fold change (FC) (SK-OV-3 [24]): 2

COc1cc(C2C3=C(CC(C)(C)CC3=O)Nc3c2c2cc(OC)c(OC)cc2c2cc(OC)c(OC)cc32)ccc1O (stereo not drawn)
IC50 (HEK-293T): > 50 µM | IC50 (HeLa): 11.7 µM | IC50 (PC-3): 23.8 µM | IC50 (SK-OV-3 [21]): 13.6 µM | IC50 (HT-1080): 9.83 µM

COc1cc2c3c(c4cc(OC)c(OC)cc4c2cc1OC)C(c1cccs1)C1=C(CC(C)(C)CC1=O)N3 (stereo not drawn)
IC50 (HEK-293T): 18.9 µM | IC50 (HeLa): 2.28 µM | IC50 (PC-3): 7.1 µM | IC50 (SK-OV-3 [21]): 1.6 µM | IC50 (HT-1080): 5.87 µM

COc1ccc(C2C3=C(CC(C)(C)CC3=O)Nc3c2c2cc(OC)c(OC)cc2c2cc(OC)c(OC)cc32)cc1OC (stereo not drawn)
IC50 (HEK-293T): 43.5 µM | IC50 (HeLa): 28.1 µM | IC50 (PC-3): 17.6 µM | IC50 (SK-OV-3 [21]): 13.7 µM | IC50 (HT-1080): 21.3 µM

COc1cc2c3c(c4cc(OC)c(OC)cc4c2cc1OC)C(c1ccc(C(F)(F)F)cc1)C1=C(CC(C)(C)CC1=O)N3 (stereo not drawn)
IC50 (HEK-293T): 35.7 µM | IC50 (HeLa): > 50 µM | IC50 (PC-3): 31.4 µM | IC50 (SK-OV-3 [21]): 18.6 µM | IC50 (HT-1080): 15.6 µM

COc1cc2c3c(c4cc(OC)c(OC)cc4c2cc1OC)C(c1sccc1C)C1=C(CC(C)(C)CC1=O)N3 (stereo not drawn)
IC50 (HEK-293T): 33.5 µM | IC50 (HeLa): 3.7 µM | IC50 (PC-3): 21.6 µM | IC50 (SK-OV-3 [21]): 2.89 µM | IC50 (HT-1080): 8.85 µM

COc1ccc(C2C3=C(CCCC3=O)Nc3c2c2cc(OC)c(OC)cc2c2cc(OC)c(OC)cc32)cc1 (stereo not drawn)
IC50 (HEK-293T): 28.3 µM | IC50 (HeLa): 2.62 µM | IC50 (PC-3): 5.79 µM | IC50 (SK-OV-3 [21]): 0.61 µM | IC50 (HT-1080): 2.62 µM

COc1ccc(C2C3=C(CCCC3=O)Nc3c2c2cc(OC)c(OC)cc2c2cc(OC)c(OC)cc32)cc1OC (stereo not drawn)
IC50 (HEK-293T): > 50 µM | IC50 (HeLa): > 50 µM | IC50 (PC-3): > 50 µM | IC50 (SK-OV-3 [21]): 11.5 µM | IC50 (HT-1080): 25.7 µM

COc1cc2c3c(c4cc(OC)c(OC)cc4c2cc1OC)C(c1ccc(Br)cc1)C1=C(CC(C)(C)CC1=O)N3 (stereo not drawn)
IC50 (HEK-293T): 36.3 µM | IC50 (HeLa): 31.6 µM | IC50 (PC-3): 12.4 µM | IC50 (SK-OV-3 [21]): 15.5 µM | IC50 (HT-1080): 11.6 µM
